Among all 2,400 compounds or so, about 940 (39%) were called active. Only a sample is shown. Values without a mark were called inactive.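 The calls were made as follows: active = inhibition above the plate's mean compound inhibition plus 3 SD, computed per plate (cut at about 22% in these data); inactive = the rest.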
Assay: inhibition of ATP-evoked calcium response in CHO-Ga16 cells, counter-screen for TAAR1 agonist project, cell-based, fluorescence (AID 651952);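 also: 0% = EC80 ATP with DMSO and 100% = DMSO wells without ATP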
Conditions: CHO-Ga16 ATP-induced calcium, Fluo-8 fluorescence; at 3 µM; stronger effect = higher value
Outline: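 replicates = triplicate wells per compound | material = CHO-Gα16 parent cell line without hTAAR1 | incubation = 17–24 h seeding, dye 75 min 37 °C, 30 min RT | measure = percent inhibition from peak-to-pre-ATP-basal fluorescence ratio, scaled between controls | signal = Fluo-8 fluorescence, Ex 470–495 nm, Em 515–575 nm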

| SMILES | inhibition |
| --- | --- |
| Nc1c(NCCc2ccccc2)c2ccccc2oc1=O | 18% |
| S=C(Nc1ccc(Br)cc1)NC1CCN(Cc2ccccc2)CC1 | 23.8% (active) |
| O=[N+]([O-])c1cc(S(=O)(=O)NCCc2ccccn2)ccc1Cl | 0.96% |
| O=C1CCCC(O)=C1C=NCCc1ccccc1 | 1.71% |
| Nc1c(C(=O)c2cccs2)sc2nsc(SCCN3CCCCC3)c12 | 63% (active) |
| O=C(CCCN=C1NS(=O)(=O)c2ccccc21)OCC(=O)c1ccc(F)c(F)c1 | 26.1% (active) |
| O=C(Nc1ccc(F)cc1)Nc1nnc([C@H]2C[C@H](O)[C@@H](CO)O2)s1 | 2.16% |
| COc1ccc(C(=O)NNC(=S)NC(=O)c2ccccc2)cc1 | 44.3% (active) |
| COc1ccc(CC(N)c2csc(NC(=O)Cc3ccccc3)n2)cc1 (stereo unspecified) | 20.4% |
| CCc1ccc(-c2nn(-c3ccccc3)cc2CSC(=N)N)cc1 | 21.2% |
| Cc1ccc(Cl)cc1N1CCN(C(=O)c2cccc3c(=O)c(C)c(-c4ccccc4)oc23)CC1 | 69.8% (active) |
| CCCc1ccc(OCC(=O)NNC(=S)NC(=O)c2ccco2)cc1 | 50.6% (active) |
| Cc1cc(C)c2cc(C#N)c(N3CCNCC3)nc2c1 | 3.67% |
| O=C(NNC(=S)NC(=O)c1cn(-c2ccccc2)nc1-c1ccccc1)c1ccncc1 | 57.6% (active) |
| CC(NC(=O)c1cc(-c2ccccc2)on1)c1ccccc1 (stereo unspecified) | 17.1% |
| CCCC1CCC(=NNC(=S)NCCc2ccccc2)CC1 (stereo unspecified) | 13.2% |
| COc1ccc(NC(=O)C(=O)NCC(c2ccco2)N2CCc3ccccc3C2)cc1 (stereo unspecified) | 9.37% |
| CN(C)CCCN(C(=O)c1ccc(S(=O)(=O)N2CCCCCC2)cc1)c1nc2ccc(Br)cc2s1 | 43% (active) |
| NC(Cc1ccccc1)c1csc(Nc2cc(Oc3ccccc3)ncn2)n1 (stereo unspecified) | 34.3% (active) |
| c1ccc(Nc2nc(N3CCOCC3)c3ccccc3n2)cc1 | 28.7% (active) |
| c1ccc2c(c1)OCC(CNc1ncnc3nc[nH]c13)O2 (stereo unspecified) | 103% (active) |
| Nc1nonc1-n1nnc(C(=O)N/N=C/c2ccc(Cl)cc2)c1-c1ccc2c(c1)OCO2 | -0.91% |
| O=C(Nc1ccncc1)Nc1ccc(F)cc1 | 12.7% |
| Cc1ccc(O)c(NC(=S)NC(=O)COc2ccc(Br)cc2)c1 | 92% (active) |

| SMILES | inhibition |
| --- | --- |
| CCCCCc1c(-c2cccc(Br)c2)ncn1CCc1ccccc1OC | 25.3% (active) |
| O=C1C=C(c2ccc(Cl)cc2)C(=O)N1Nc1ccccc1 | 79.5% (active) |
| O=C(Cc1ccc(Cl)cc1)NC(=S)Nc1ccccc1O | 92.6% (active) |
| Cc1ccn2c(=O)c(C(=O)NCCC3=CCCCC3)c(O)nc2c1 | -3.36% |
| Nc1cccc2c1C(=O)N(Cc1nnc(-c3ccccc3Br)o1)C2=O | 7.55% |
| CC(Oc1ccc(Cl)cc1)C(=O)OCC(=O)Nc1ncc(Cl)cc1Cl (stereo unspecified) | 12.8% |
| O=C(O)C1C2C=CC(O2)C1C(=O)NCCc1cccc(Cl)c1 (stereo unspecified) | 7.32% |
| COc1cc(OC)cc(C(=O)N[C@H](C(=O)OCC(=O)NC(C)c2ccccc2)C(C)C)c1 (stereo partly specified) | 6.73% |
| COc1cccc(N(CC(=O)N2CCc3ccccc3C2)S(C)(=O)=O)c1 | 12.7% |
| Oc1ccc2ccc3cccc[n+]3c2c1 | 33.9% (active) |
| CCc1c(-c2ccccc2OC)ncn1CCc1ccccc1OC | 3.45% |
| COc1ccc(C(=O)NC(=S)NNC(=O)c2c(-c3ccccc3)noc2C)cc1 | 14.4% |
| COc1ccc(C(=O)CN2C(=O)NC(C)(c3ccc(C)cc3)C2=O)cc1OC (stereo unspecified) | 12.3% |
| O=C(NCCc1ccccc1)/C(=C\c1ccc([N+](=O)[O-])cc1)NC(=O)c1ccccc1 | 9.72% |
| Cc1ccccc1NC(=S)NC(=O)Cc1ccc(Cl)cc1 | 44.5% (active) |
| O=C(Nc1ccccc1)Nc1nnc(COc2ccccc2F)s1 | 27.2% (active) |
| c1ccc(-c2csc(N3CCc4ccccc4C3)n2)cc1 | 0.61% |
| C#CCOc1ccc(/C=C2/C(=O)NN(c3ccccc3)C2=O)cc1OC | 9.41% |
| CCCOc1ccc(-c2c(C(=O)N/N=C/c3ccco3)nnn2-c2nonc2N)cc1 | 8.77% |
| CCC(c1nnnn1Cc1ccco1)N(CCc1ccccc1)Cc1cc2cccc(C)c2[nH]c1=O (stereo unspecified) | 13.9% |
| Cc1c(CNCCc2ccccc2)c(C(=O)O)c(C)n1-c1ccccc1 | 6.15% |
| CC(=O)Nc1ccccc1Sc1ccc2c3c(cccc13)C(=O)N(c1ccc(C)cc1)C2=O | 2.83% |
| Cn1c(=O)c(=O)n(C)c2cc(S(=O)(=O)NCCc3ccccc3)ccc21 | -3.68% |
| O=C(NCCc1ccccc1)Oc1ccc(Cl)cc1 | 11% |

| SMILES | inhibition |
| --- | --- |
| COc1cc(OC)c(-n2cc(-c3ccc(Cl)cc3)[nH]c2=O)cc1Cl | 47.5% (active) |
| O=C(CNC(=O)c1ccccc1F)OCC(=O)c1c[nH]c2ccccc12 | -2.93% |
| COc1ccc(C(N)c2csc(NC(=O)Nc3cccc(C(F)(F)F)c3)n2)cc1 (stereo unspecified) | 41.8% (active) |
| CCC(C(=O)Nc1ccc(C(C)C)cc1)c1ccccc1 (stereo unspecified) | 68% (active) |
| COCCCn1c(Cc2csc(Nc3cccc(Cl)c3)n2)nnc1SCC(=O)OC1CCCCC1 | 6.89% |
| COc1ccc(C(=O)NC(=S)NNC(=O)CCc2ccccc2)cc1 | 58.5% (active) |
| O=C(/C=C/[C@H]1O[C@@H](n2cnc3c(NC(=O)c4ccccc4)ncnc32)[C@H](O)[C@@H]1O)NCc1ccccc1 | 7.32% |
| CC(Oc1ccc2ccccc2c1)C(=O)NNC(=S)NC(=O)c1ccco1 (stereo unspecified) | 52.4% (active) |
| Cc1ccc(NC(=O)CCN2CCc3ccccc3C2)cc1 | 10.1% |
| COc1ccc2cc(-c3[nH]ncc3CNCCn3nc(C)cc3C)ccc2c1 | 4.6% |
| c1ccc2c(c1)C(=NC1CCCCC1)NC2=NC1CCCCC1 | 26.3% (active) |
| C[C@H](NC(=O)c1ccccc1)C(=O)OCC(=O)c1c[nH]c2ccccc12 | -1.32% |
| COc1cccc(-c2cnc(OC(C)(C)C)nc2OC(C)(C)C)c1 | 4.69% |
| CCCCc1c(-c2ccc(Cl)cc2)ncn1CCc1ccccc1OC | 28% (active) |
| CC(=O)Oc1ccc(Cn2c(C)c(C(=O)NCc3ccc(C#N)cc3)sc2=O)cc1 | 45.6% (active) |
| COc1ccc(OC)c(NC(=S)N2CCc3ccccc3C2)c1 | 5.63% |
| Cc1cc2nc3c(=O)[nH]c(=O)nc-3n(C[C@H](O)[C@H](O)[C@H](O)CO)c2cc1C | 60.5% (active) |
| CN(C(=O)CN(CCO)CC(=O)N(C)C(C)(C)Cc1ccccc1)C(C)(C)Cc1ccccc1 | 74.1% (active) |
| Cc1onc(-c2ccccc2)c1C(=O)NNC(=S)NC(=O)c1ccc(F)cc1 | 50.7% (active) |
| c1ccc(C2CNCc3c2ccc2ccccc32)cc1 (stereo unspecified) | 33.8% (active) |
| CCN(CC)c1ccc2oc(=O)c(C)nc2c1 | 37.7% (active) |
| S=C(NCCc1ccccc1)N1CCn2cccc2C1c1ccncc1 (stereo unspecified) | 21.8% (active) |
| CCCSc1nc2c(c(=O)n(C)c(=O)n2C)n1Cc1ccc(C)cc1 | 20.4% |
| O=C(COC(=O)Cc1ccccc1F)NCCc1ccccc1 | 5.44% |

| SMILES | inhibition |
| --- | --- |
| COc1ccc(Cl)cc1C(=O)NNC(=S)NC(=O)/C=C/c1ccco1 | 55.5% (active) |
| O=c1cnnc(Nc2ccccc2)[nH]1 | 7.9% |
| S=C(NCCCc1cnc[nH]1)NCCCN(Cc1ccc(Cl)c(Cl)c1)c1ccc(Br)cn1 | 48.6% (active) |
| CCOC(=O)Cc1csc(NC(=O)Nc2ccccc2)n1 | 26.6% (active) |
| CCCCCCCCCCOC(=O)Cn1c(COc2ccc(C)cc2)[n+](C)c2ccccc21 | 75.9% (active) |
| COc1ccc(OC)c(C(c2nnnn2C(C)(C)C)N2CCc3ccccc3C2)c1 (stereo unspecified) | 2.14% |
| COc1ccc2c(c1)OC(O)(C(F)(F)C(F)F)CC2=O (stereo unspecified) | 17.6% |
| Cc1ccccc1-c1nc(CS(=O)(=O)CC(=O)N2CCc3ccccc3C2)c(C)o1 | 18.3% |
| O=C(N[C@H](C(=O)N1CCC[C@H]1C(=O)NCCc1ccccc1Cl)c1ccccc1)c1ccccc1 | 12.2% |
| Cc1cccc(NC(=O)C(C)N2C(=O)C3C4CC(C(Br)C4Br)C3C2=O)c1 (stereo unspecified) | 43.9% (active) |
| Nc1nnn(CC(=O)N/N=C/c2ccccc2)n1 | 0.58% |
| c1ccc(CCN2CN=C(Nc3nc4ccccc4o3)NC2)cc1 | -0.52% |
| CCOc1ccc(Br)cc1CSC(=N)N | 27.7% (active) |
| CCc1ccccc1S(=O)(=O)Cc1ccc(C(=O)NCCc2ccccc2)o1 | 8.92% |
| O=Cc1c(NCCc2cccc(F)c2)c2ccccc2[nH]c1=O | 5.51% |
| N#Cc1ccc(OCCCN2CCC(C(O)(c3ccccc3)c3ccccc3)CC2)c(F)c1 | 25.9% (active) |
| CCCCc1c(-c2ccc(Br)cc2)ncn1CCc1ccccc1OC | 23.5% (active) |
| O=C(c1noc2c1CCCC2)N1CCc2ccccc2C1 | 2.82% |
| O=C(Nc1cccc(NC(=O)c2ccc(Br)cc2)c1)c1ccccc1 | 2.95% |
| Cc1cc(=O)oc2c(C)c(OCC(=O)NCCN3CCOCC3)ccc12 | 7.14% |
| CCCn1c(O)c(CN2CCCC(C)C2)c(C)c(C#N)c1=O (stereo unspecified) | 11.4% |
| CCCCCC(=O)NC(=S)NNC(=O)c1ccc([N+](=O)[O-])cc1 | 51.5% (active) |
| CN(C)CCCN(C(=O)c1ccc(S(=O)(=O)N2CCCc3ccccc32)cc1)c1nc2ccc(F)cc2s1 | 43.4% (active) |
| CCCCOc1ccc(CSC(=N)N)cc1[N+](=O)[O-] | 17.7% |

— PubChem BioAssay AID651952 (The Scripps Research Institute Molecular Screening Center, 2012)
